Data published in ChEMBL document CHEMBL1131384, “Synthesis and structure-activity relationships of potent and orally active 5-HT4 receptor antagonists: indazole and benzimidazolone derivatives” (J Med Chem, 1998).

How the values were obtained:
[1] = molecular target: 5-hydroxytryptamine receptor 4 (Rattus norvegicus) (UniProt Q62758); test: Antagonistic activity evaluated by ability to block serotonin induced relaxation via 5-hydroxytryptamine 4 receptor) in carbamylcholine (10e-6 M) contracted esophagus at a concentration of 0.1 mg/kg (p.o.); assay type: functional, organism-based; design: dose 0.1 mg/kg
Sequence of 5-hydroxytryptamine receptor 4 (Rattus norvegicus) (Q62758 whole entry): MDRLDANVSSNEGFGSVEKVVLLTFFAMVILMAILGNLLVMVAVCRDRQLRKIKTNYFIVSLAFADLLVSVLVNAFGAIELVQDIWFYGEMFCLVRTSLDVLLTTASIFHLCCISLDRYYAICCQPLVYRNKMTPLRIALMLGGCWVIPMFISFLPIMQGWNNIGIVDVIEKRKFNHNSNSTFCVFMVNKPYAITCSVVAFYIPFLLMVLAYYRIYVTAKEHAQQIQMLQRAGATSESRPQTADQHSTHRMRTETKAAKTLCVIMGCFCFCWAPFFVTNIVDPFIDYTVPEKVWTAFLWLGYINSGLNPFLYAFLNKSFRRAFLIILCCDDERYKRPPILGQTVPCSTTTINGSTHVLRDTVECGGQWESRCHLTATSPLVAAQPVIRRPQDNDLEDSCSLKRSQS
Method in brief: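 Rats were dosed with the antagonist by oral gavage. Esophagus was removed 3 h after dosing and challenged ex vivo with serotonin. Read-out was % relaxation of the carbamylcholine-contracted tissue to 10^-6 M 5-HT, given as mean ± SEM with the number of determinations.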

[2] = molecular target: Adrenergic receptor alpha-1 (Rattus norvegicus) (UniProt P15823+P23944+P43140); test: Affinity for the alpha-1 adrenergic receptor determined by the displacement of [3H]prazosin from rat whole brain tissue.; assay type: tissue-based
[3] = molecular target: 5-hydroxytryptamine receptor 4 (Rattus norvegicus) (UniProt Q62758); test: Antagonistic activity by ability to block serotonin induced relaxation (mediated by activation of 5-hydroxytryptamine 4 receptor) in carbamylcholine (10e-6 M) contracted esophagus at a concentration of 10e-6 M.; assay type: functional, tissue-based
Method in brief: (§1)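 Isolated rat esophagus precontracted with carbamylcholine (10^-6 M). Tissue was challenged with serotonin (1 µM) in the presence of the antagonist at a given concentration or of vehicle. Relaxation was recorded as % relaxation to 10^-6 M 5-HT, given as mean ± SEM with the number of determinations.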

[4] = molecular target: 5-hydroxytryptamine receptor 4 (Rattus norvegicus) (UniProt Q62758); test: Antagonistic activity of compound was evaluated by ability to block serotonin induced relaxation (mediated by activation of 5-hydroxytryptamine 4 receptor) in carbamylcholine (10e-6 M) contracted esophagus at a concentration of 3*10e-7 M.; assay type: functional
Method in brief: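 Isolated rat esophagus precontracted with carbamylcholine (10^-6 M), then challenged with serotonin (1 μM) in the presence of antagonist at the stated concentration or vehicle. Read-out is % relaxation to serotonin, given as mean ± SEM with the number of determinations.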

[5] = molecular target: 5-hydroxytryptamine receptor 4 (Rattus norvegicus) (UniProt Q62758); test: Antagonistic activity by ability to block serotonin induced relaxation (mediated by activation of 5-hydroxytryptamine 4 receptor) in carbamylcholine (10e-6 M) contracted esophagus at a concentration of 10e-7 M.; assay type: functional, tissue-based; method in brief: as §1

In the case of `CC(C)n1nc(C(=O)NCCCN2CCCCC2)c2ccccc21`, the Relaxation [1] is reported as 15%, the pKi [2] is reported as < 4.5 and the Relaxation [3] is reported as 6.3%. For the same compound, the Relaxation [4] was 14.3% and the Relaxation [5] was 27.3%.
